Measurements as given in ChEMBL document CHEMBL1141647, “Novel ofloxacin derivatives: synthesis, antimycobacterial and toxicological evaluation” (Bioorg Med Chem Lett, 2008).
Values after ≈ are worked out from the molar mass of the structure shown.

Assays:
[1] = system: Mycobacterium tuberculosis; assay: Antimycobacterial activity against Mycobacterium tuberculosis ATCC 35801 infected CD1 mouse spleen assessed as viable organisms at 25 mg/kg, ip after 35 days relative to control; format: functional; settings: route intraperitoneal
Summary of the method: (§1)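 CD-1 mice infected intravenously with M. tuberculosis ATCC 35801; intraperitoneal treatment started 10 days after inoculation and continued for 10 days. At 35 days postinfection, spleens and right lungs were removed aseptically and viable organisms counted (log CFU). Counts were compared with vehicle-treated controls.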

[2] = system: Vero; assay: Cytotoxicity against african green monkey Vero cells after 72 hrs by MTT assay; format: cell-based; settings: Chlorocebus sabaeus
Summary of the method: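 Vero cells exposed for 72 h; tested up to 62.5 µg/mL. Viability was read as cellular conversion of MTT to formazan, and IC50 was reported in µM.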

[3] = system: Mycolicibacterium smegmatis; assay: Antimycobacterial activity against Mycobacterium smegmatis ATCC 14468 by agar dilution method; format: functional
Summary of the method: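 MC² (M. smegmatis) growth inhibition; MIC99 taken as the lowest concentration giving complete inhibition of bacterial growth, in µM.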

[4] = system: Mycobacterium tuberculosis; assay: Antimycobacterial activity against Mycobacterium tuberculosis H37Rv by agar dilution method; format: functional
Summary of the method: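 MIC99 was taken as the lowest concentration giving complete inhibition of bacterial growth.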

[5] = system: Mycobacterium tuberculosis; assay: Antimycobacterial activity against Mycobacterium tuberculosis ATCC 35801 infected CD1 mouse lungs assessed as viable organisms at 25 mg/kg, ip after 35 days relative to control; format: functional; settings: route intraperitoneal; summary of the method: as §1

SMILES: NNC(=O)c1ccncc1 [ISONIAZID]
- Log10 cfu [1]: 4.71
- IC50 [2]: > 456 µM
- MIC99 [3]: 45.6 µM (≈ 6.25 µg/mL)
- MIC99 [4]: 0.36 µM (≈ 0.0494 µg/mL)
- Log10 cfu [5]: 5.86
